Laboratory results published in PMC10878326 (Cell chemical biology, 2023).

How the values were obtained:
[1] = tested on: P. berghei schizonts in HC-04 cells; assay: Confocal imaging of P. berghei infected HC-04 cells treated with compound; assay type: cell-based, Plasmodium berghei; details: HC-04, 1x and 2x IC50, 48 hpi
Procedure, shortened: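 HC-04 cells were seeded at 16,000 cells/well on poly-L-lysine-coated chamber slides and pretreated 24 h with test compound, NR1D2 inhibitor or DMSO. They were then infected with P. berghei Luc sporozoites (MOI 1:1), with treatment kept to 48 hpi. Cells were fixed in 4% PFA, permeabilised with 0.1% Triton X-100 and blocked in 1% BSA. Staining: anti-UIS4 1:1000 overnight at 4 °C, anti-NR1D2 1:500, LipidTOX 1:500 and DAPI. Imaging was at 63x oil. Merozoites per schizont were counted. Two biological replicates; one-way ANOVA with Dunnett's test.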

NR1D2 = assay: Western blot of NR1D2 protein in uninfected HC-04 cells; assay type: cell-based, human; details: uninfected HC-04, 1x to 10x IC50, 48 hours
Procedure, shortened: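 Uninfected HC-04 cells were exposed 48 h to varying concentrations of test compound or NR1D2 inhibitor, then lysed. Protein was measured by DC assay, resolved by SDS-PAGE and transferred to nitrocellulose. Blots were blocked 1 h in 5% blocker and probed with anti-NR1D2 at 1:1000. Levels were expressed relative to beta actin.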

[2] = tested on: lipid droplets in uninfected HC-04 cells; assay: HCS LipidTOX lipid droplet staining in uninfected HC-04 cells; assay type: cell-based, human
P. berghei liver stages = assay: P. berghei luciferase liver stage assay; assay type: cell-based, Plasmodium berghei; details: IC50 used to set 1x and 2x treatment of HC-04 cells
NR1D2 transcript = assay: qPCR of NR1D2 transcript in treated HC-04 cells; assay type: cell-based, human; details: HC-04, post treatment 48h
Procedure, shortened: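 HC-04 cells were treated 48 h with varying concentrations of test compound or NR1D2 inhibitor. Cells were harvested, RNA was extracted, and NR1D2 transcript was quantified by qPCR with gene-specific primers.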

[3] = tested on: P. berghei infected HepG2 cells; assay: Cell Painting morphological profile compared with landmark compound set; assay type: cell-based, human
[4] = tested on: P. falciparum asexual blood stages; details: cited from earlier work
[5] = tested on: P. berghei in NR1D2 knockdown lines; assay: Parasite development IC50 shift in NR1D2 shRNA knockdown cells; assay type: cell-based, Plasmodium berghei; details: stable shRNA knockdown, luciferase after 48 hours

CN1CCN(Cc2cc(CNC3(c4ccccc4F)CCCC3)ccc2O)CC1 [ARN5187, reference compound]
number of merozoites per schizont relative to DMSO [1]: lower number of merozoites per schizont | NR1D2 protein expression level (western blot) (NR1D2): no changes in protein expression levels

CC1(C)c2nc(-c3ccc(F)cc3)c(Nc3ccc(Cl)cc3)n2CCN1C(=O)CN [GNF179]
HCS lipid tox staining intensities [2]: did not observe any significant changes

Cc1cc(C(=O)Oc2ccccc2C(N)=O)c(C)n1Cc1ccco1 [MMV1088447]
IC50 (P. berghei liver stages): 1.05 ± 0.29 µM | number of merozoites per schizont relative to DMSO [1]: significant reduction | parasite size relative to DMSO controls [1]: smaller | NR1D2 RNA expression levels (NR1D2 transcript): no significant changes | morphological profile similarity / inferred host pathway [3]: phenocopied treatment with tamoxifen, endoxifen and lichochalcone A | activity against asexual blood stages [4]: little activity | difference in IC50 in NR1D2 knockdown lines relative to wild type cells [5]: did not see any differences | NR1D2 protein expression level (western blot) (NR1D2): dose dependent reduction

N#CC(C(=O)c1cc(S(=O)(=O)N2CCc3ccccc3C2)ccc1Cl)c1ccccn1 (stereo not shown) [MMV1346624]
IC50 (P. berghei liver stages): 1.04 ± 0.73 µM | number of merozoites per schizont relative to DMSO [1]: significant reduction | parasite size relative to DMSO controls [1]: smaller | NR1D2 RNA expression levels (NR1D2 transcript): no significant changes | morphological profile similarity / inferred host pathway [3]: phenocopied treatment with tamoxifen, endoxifen and lichochalcone A | activity against asexual blood stages [4]: little activity | difference in IC50 in NR1D2 knockdown lines relative to wild type cells [5]: did not see any differences | NR1D2 protein expression level (western blot) (NR1D2): dose dependent reduction

Cc1cccc2sc(C(=O)NCc3cccc(NS(N)(=O)=O)c3)c(Cl)c12 [MMV1452174]
morphological profile similarity / inferred host pathway [3]: potential modulator of the host S1P pathway | HCS lipid tox staining intensities [2]: did not observe any significant changes

O=C1C(O)=C([C@H]2CC[C@H](c3ccc(Cl)cc3)CC2)C(=O)c2ccccc21 [atovaquone]
HCS lipid tox staining intensities [2]: did not observe any significant changes
